For the experiment, the species on record is Rattus norvegicus. Briefly: In vitro inhibitory concentration that relaxes KCL induced contraction in rat detrusor strips by 50%. The settings on record: Rattus norvegicus. It counts as functional. In short, it runs like this: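 Female Sprague-Dawley rat (250-350 g) detrusor strips, 4-5 mm by 10 mm, pretensioned 0.25-0.5 g in a tissue bath and contracted with an additional 15 mM KCl. Compounds added as cumulative concentrations to steady state. Contractility measured as 5 min area under the contraction curve per concentration; IC50 is the concentration relaxing KCl-induced contraction by 50%. Glyburide added at end.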
Turning to `CC(/N=c1\c(O)c(O)\c1=N/c1cccc2cccnc12)C(C)(C)C` (stereo not drawn), the half-inhibitory concentration (IC50) (commonly the point on the concentration scale where inhibition reaches its midpoint) was 8.1 µM.

Compound `CC(/N=c1\c(O)c(O)\c1=N/c1ccncc1)C(C)(C)C` (stereo not drawn) displayed an IC50 of 1.36 µM.

The compound `CC(C)C(C)/N=c1\c(O)c(O)\c1=N/c1ccc(C#N)cc1` (stereo not drawn) came in with an IC50 of 1.9 µM. This IC50 and that of the compound before are within 1.5-fold of each other.

Consider `CC(/N=c1\c(O)c(O)\c1=N/c1ccccc1C#N)C(C)(C)C` (stereo not drawn), for which the IC50 is more than 30 µM.

In turn, `CC(/N=c1\c(O)c(O)\c1=N/c1ccc(S(C)(=O)=O)cc1)C(C)(C)C` (stereo not drawn) registered a concentration for half-maximal inhibition (IC50) of more than 30 µM.

Consider `CSc1ccc(Nc2c(NC(C)C(C)(C)C)c(=O)c2=O)cc1` (stereo not drawn), for which the IC50 was more than 30 µM.

Consider `CC(C)(/N=c1\c(O)c(O)\c1=N/c1ccc(C#N)cc1)c1ccccc1`, for which the 50% inhibitory concentration (IC50) is more than 30 µM.

`CC(/N=c1\c(O)c(O)\c1=N/c1ccc(-n2ccnc2)cc1)C(C)(C)C` (stereo not drawn) came in with an IC50 of more than 30 µM.

Turning to `CCC(C)(C)/N=c1\c(O)c(O)\c1=N/c1ccc(C#N)cc1`, the IC50 was more than 30 µM.

`CC(/N=c1\c(O)c(O)\c1=N/c1ccc(CC#N)cc1)C(C)(C)C` (stereo not drawn) yielded a half-maximal inhibitory concentration (IC50) of 0.34 µM.

Take `CC(/N=c1\c(O)c(O)\c1=N/c1ccccc1)C(C)(C)C` (stereo not drawn): 5.4 µM corresponded to half-maximal inhibition (IC50).

Take `C[C@@H](/N=c1\c(O)c(O)\c1=N/c1ccc(C#N)cc1Cl)C(C)(C)C`: half-maximal inhibition (IC50) was put at 0.041 µM. This IC50 is about 130-fold lower than that of the compound before.

For the compound `COc1ccc(Nc2c(NC(C)C(C)(C)C)c(=O)c2=O)cc1` (stereo not drawn), the IC50 stood at 2.4 µM. This IC50 is about 59-fold higher than that of the compound before.

On to `Cc1cc(/N=c2\c(O)c(O)\c2=N/[C@H](C)C(C)(C)C)ccc1C#N`, for which half-maximal inhibition (IC50) required 0.63 µM.

With `CC(/N=c1\c(O)c(O)\c1=N/c1ccc(C#N)cc1)c1ccc(OC(F)(F)F)cc1` (stereo not drawn), the IC50 is more than 30 µM.

In the case of `C[C@@H](/N=c1\c(O)c(O)\c1=N/c1ccc2c[nH]nc2c1)C(C)(C)C`, the IC50 came out at 4.6 µM.

As for `CC(C)(C)/N=c1\c(O)c(O)\c1=N/c1ccc2ncccc2c1`, the half-maximal inhibitory concentration (IC50) was more than 30 µM.

Turning to `N#Cc1ccc(Nc2c(NC3CCCCC3)c(=O)c2=O)cc1`, the IC50 was more than 30 µM.

In turn, `CC(/N=c1\c(O)c(O)\c1=N/c1cnc2ccccc2c1)C(C)(C)C` (stereo not drawn) displayed a half-maximal inhibitory concentration (IC50) of more than 30 µM.

Compound `CC(/N=c1\c(O)c(O)\c1=N/c1ccc(S(N)(=O)=O)cc1)C(C)(C)C` (stereo not drawn) gave an IC50 of more than 30 µM.

For `CCC(C)/N=c1\c(O)c(O)\c1=N/c1ccc(C#N)cc1` (stereo not drawn), it took 2.1 µM to reach half-maximal inhibition (IC50).

Compound `COC(=O)c1ccc(Nc2c(NC(C)C(C)(C)C)c(=O)c2=O)cc1` (stereo not drawn) came in with an IC50 of more than 30 µM.

`CC(C)(C)/N=c1\c(O)c(O)\c1=N/c1cccnc1Cl` registered an IC50 of 1.77 µM.

`C[C@@H](/N=c1\c(O)c(O)\c1=N/c1cccnc1)C(C)(C)C` registered an IC50 of 1.9 µM.

`C[C@@H](/N=c1\c(O)c(O)\c1=N/c1ccncc1)C(C)(C)C` registered a half-inhibitory concentration (IC50) of 1.68 µM. The IC50 values of the last two compounds are within 1.5-fold of each other.

Compound `CC(C)(C)/N=c1\c(O)c(O)\c1=N/c1cccnc1` gave an IC50 of 2.8 µM.

Turning to `CC(C)/N=c1\c(O)c(O)\c1=N/c1ccc(C#N)cc1`, the IC50 was found to be 13.7 µM.

Take `CC(/N=c1\c(O)c(O)\c1=N/c1ccc(C(F)(F)F)cc1)C(C)(C)C` (stereo not drawn): the IC50 is more than 30 µM.

Turning to `C[C@@H](/N=c1\c(O)c(O)\c1=N/c1ccc2[nH]ncc2c1)C(C)(C)C`, the IC50 stood at 0.74 µM.

In turn, `CC(C)(C)/N=c1\c(O)c(O)\c1=N/c1cnc2ccccc2c1` displayed an IC50 of more than 30 µM.

The compound `COc1cc(/N=c2\c(O)c(O)\c2=N/C(C)C(C)(C)C)c2ncccc2c1` (stereo not drawn) returned an IC50 of more than 30 µM.

Regarding `N#Cc1ccc(Nc2c(NC(c3ccccc3)C(F)(F)F)c(=O)c2=O)cc1` (stereo not drawn), the IC50 was determined as 4 µM.

Compound `N#Cc1ccc(Nc2c(NCc3ccccc3)c(=O)c2=O)cc1` showed an IC50 of more than 30 µM.

`CC(C)(C)/N=c1\c(O)c(O)\c1=N/c1cccc2cnccc12` gave an IC50 of 1.84 µM.

For `N#Cc1ccc(/N=c2\c(O)c(O)\c2=N/C(CO)c2ccccc2)cc1` (stereo not drawn), the IC50 was 14.3 µM.

Compound `CC(/N=c1\c(O)c(O)\c1=N/c1ccc(-c2ccccc2)cc1)C(C)(C)C` (stereo not drawn) gave an IC50 of more than 30 µM.

`CCc1cc(Nc2c(N[C@H](C)C(C)(C)C)c(=O)c2=O)ccc1C#N` returned an IC50 of 17.6 µM.

The compound `C[C@@H](/N=c1\c(O)c(O)\c1=N/c1ccc(C#N)cc1O)C(C)(C)C` gave an IC50 of 6.05 µM.

On to `CC(=O)c1ccc(/N=c2\c(O)c(O)\c2=N/C(C)C(C)(C)C)cc1` (stereo not drawn), for which the IC50 amounted to 21.2 µM.

In turn, `CCCCCCC/N=c1\c(O)c(O)\c1=N/c1ccc(C#N)cc1` registered an IC50 of more than 30 µM.

Consider `Nc1c(Nc2cccnc2)c(=O)c1=O`, for which the IC50 is more than 30 µM.

In the case of `C[C@@H](/N=c1\c(O)c(O)\c1=N/c1ccc(C#N)c(Cl)c1)C(C)(C)C`, the concentration for half-maximal inhibition (IC50) was determined as 4.3 µM. This counts as single-digit micromolar.

`CC(/N=c1\c(O)c(O)\c1=N/c1ccc(OC(F)(F)F)cc1)C(C)(C)C` (stereo not drawn) returned an IC50 of more than 30 µM.

As to `CCCc1cc(C#N)ccc1/N=c1\c(O)c(O)\c1=N/[C@H](C)C(C)(C)C`, the IC50 is 23.1 µM.

`CC(/N=c1\c(O)c(O)\c1=N/c1cccnc1)C(C)(C)C` (stereo not drawn): it took 1.95 µM to reach half-maximal inhibition (IC50).

In turn, `CC[C@@H](/N=c1\c(O)c(O)\c1=N/c1ccc(C#N)cc1)c1ccccc1` gave an IC50 of 22.5 µM.

With `C[C@@H](/N=c1\c(O)c(O)\c1=N/c1ccc(C#N)cc1)C1CCCCC1`, the concentration for half-maximal inhibition (IC50) stood at 2.6 µM.

Compound `C[C@@H](/N=c1\c(O)c(O)\c1=N/c1ccc(C#N)cc1)c1ccccc1` came in with an IC50 of 0.056 µM.

Take `C[C@H](/N=c1\c(O)c(O)\c1=N/c1ccc(C#N)cc1)c1ccccc1`: the IC50 was more than 30 µM.

Compound `CC[C@H](/N=c1\c(O)c(O)\c1=N/c1ccc(C#N)cc1)c1ccccc1` registered a concentration for half-maximal inhibition (IC50) of more than 30 µM.

As for `C[C@H](/N=c1\c(O)c(O)\c1=N/c1ccc(C#N)cc1)C1CCCCC1`, the IC50 was more than 30 µM.

`Cc1cc(C#N)ccc1/N=c1\c(O)c(O)\c1=N/[C@H](C)C(C)(C)C` returned an IC50 of 1.08 µM.

In turn, `C[C@@H](/N=c1\c(O)c(O)\c1=N/c1ccc(C#N)cc1C(=O)c1ccccc1)C(C)(C)C` came in with an IC50 of 4.78 µM. Against the preceding compound, the IC50 is about 4.4-fold higher.

Compound `C[C@@H](/N=c1\c(O)c(O)\c1=N/c1ccc(C#N)c2c1CCCC2)C(C)(C)C` came in with an IC50 of 0.67 µM.

As for `COc1cc(C#N)ccc1/N=c1\c(O)c(O)\c1=N/[C@H](C)C(C)(C)C`, the IC50 is 0.29 µM.

With `COc1ncccc1/N=c1\c(O)c(O)\c1=N/C(C)(C)C`, 2.56 µM corresponded to half-maximal inhibition (IC50).

Regarding `CC(/N=c1\c(O)c(O)\c1=N/c1cncc(Br)c1)C(C)(C)C` (stereo not drawn), the IC50 amounted to 11.7 µM.

Compound `C[C@@H](/N=c1\c(O)c(O)\c1=N/c1ccc(C#N)cc1Br)C(C)(C)C` displayed an IC50 of 0.075 µM.

The compound `Cc1ccc(C(C)/N=c2\c(O)c(O)\c2=N/c2ccc(C#N)cc2)cc1` (stereo not drawn) yielded an IC50 of more than 30 µM.

In turn, `CC(/N=c1\c(O)c(O)\c1=N/c1ccc(Br)cc1)C(C)(C)C` (stereo not drawn) returned a concentration for half-maximal inhibition (IC50) of 1.26 µM.

`CC(C)(C)/N=c1\c(O)c(O)\c1=N/c1ccc(C#N)cc1` registered an IC50 of 0.56 µM.

`CC(/N=c1\c(O)c(O)\c1=N/c1cccnc1O)C(C)(C)C` (stereo not drawn) came in with an IC50 of more than 30 µM.

The compound `CC(/N=c1\c(O)c(O)\c1=N/c1cccc(C#N)c1)C(C)(C)C` (stereo not drawn) displayed a half-maximal inhibitory concentration (IC50) of 3.05 µM.

`C/N=c1\c(O)c(O)\c1=N/c1ccc(C#N)cc1` displayed an IC50 of more than 30 µM.

In the case of `CC(C)(C)C/N=c1\c(O)c(O)\c1=N/c1ccc(C#N)cc1`, the IC50 was more than 30 µM.

In turn, `CCC(CC)/N=c1\c(O)c(O)\c1=N/c1ccc(C#N)cc1` registered an IC50 of 3.34 µM.

Take `N#Cc1ccc(Nc2c(NC3CCCC3)c(=O)c2=O)cc1`: the IC50 amounted to 11.5 µM.

`CC(N/C(=N\C#N)Nc1ccncc1)C(C)(C)C` (single isomer, unassigned; (+)) [PINACIDIL ANHYDROUS]: half-maximal inhibition (IC50) was put at 0.63 µM.
